Reference: ChEMBL document CHEMBL4513216, “Probing the Open Global Health Chemical Diversity Library for Multistage-Active Starting Points for Next-Generation Antimalarials” (ACS Infect Dis, 2020)

Experiment: Toxicity liver stage against HepG2, at 10uM
Type: cell-based
Design: test concentration 10 uM, cell line HepG2-A16-CD81EGFP
Settings: human, HepG2-A16-CD81EGFP cells; read-out: INHIBITION
In short: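 Uninfected HepG2-A16-CD81EGFP cells, 3 × 10^3 per well, 1536-well, plated on prespotted compound at 10 μM final, parasite-free screening media added to match infected plates; puromycin 10 μM positive, DMSO 0.5% negative; run in parallel with 48 h PbLuc assay at 37 °C, 5% CO2; viability by CellTiter-Glo luminescence, normalized to controls.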

Compound	cytotoxicity at 10 µM
CNc1nc(CNC(=O)Nc2ccccc2-c2noc(C)n2)cs1	-6.56%
CC(C)N(C)S(=O)(=O)c1ccc2c(c1)CCN(C(=O)c1ccccn1)C2	10.3%
Cc1cccc(CNC(Cn2cncn2)c2ccccc2)c1C (centres undefined)	-5.23%
c1ncn(Cc2cnc3n2CCN(Cc2ccsc2)CC3)n1	6.2%
O=C(c1ccc[nH]1)N1CCC2(CC1)COCCN(c1nccs1)C2	12.8%
Cc1ccnc(CC(C)N(C)c2cc(C3CCNCC3)nc(C)n2)c1 (centres undefined)	-46.2%
Cc1nc(C)n(C2CCCN(C(=O)c3ccc(F)c(F)c3)C2)n1 (centres undefined)	-11.9%
Cc1cc(CN2CCN(C(=O)c3sccc3C3CC3)CC2)no1	-10%
CC(C)Nc1ncccc1C(=O)NCc1ncc[nH]1	-7.9%
CC(=O)Nc1nc(CN2CCCC2Cn2cc(C)cn2)cs1 (centres undefined)	3.22%
CC(C)NC(=O)CC1COC2(CCN(Cc3cccnc3)CC2)C1 (centres undefined)	0.405%
COc1ccccc1OCCN(C)Cc1c(C2CC2)[nH]c2ncccc12	5.62%
CNc1ncccc1C(=O)N1CCc2c(nc(N)[nH]c2=O)C1	3.61%
O=C1C[C@@H]2CC[C@H](CN1)N2C(=O)CCc1ccccc1	-0.0739%
O=C(c1ccc(F)c(Cl)c1)N1C[C@H]2CC[C@@H](C1)N(Cc1ccccc1)C2	-8.28%
Cc1ccc(C)c(C(=O)N2CCC3(CCC(=O)N(CC(N)=O)C3)CC2)c1	17.7%
O=C(O)CN1CCOCC(Cc2ccc(Cl)cc2)C1 (centres undefined)	-25.7%
CN(C)S(=O)(=O)N1CCCC(CCC(=O)Nc2ccc(Cl)cc2)C1 (centres undefined)	-12.5%
COc1cccc(OCc2cc(C(=O)NC[C@@H]3CCCN3)n[nH]2)c1	0.732%
Cc1ccc(CN(Cc2nc3c(cnn3C)c(=O)[nH]2)C(C)C)s1	-5.48%
Cc1cc(CC(=O)N2CCCC2c2nc(C(C)C)no2)on1 (centres undefined)	-25.9%
CCCN(CCOC)c1nc(C)nc2sccc12	-134%

Compound	cytotoxicity at 10 µM
CC(=O)CCCC(=O)N(Cc1ccsc1)CC(C)C	-50.3%
Cc1nnc(CN2CCN(C)C3(CCNC(=O)CC3)C2)s1 (centres undefined)	-8.22%
CC(=O)N1CCCC1c1cc(N2CCN(CC3CC3)CC2)cc(C)n1 (centres undefined)	-2.14%
CN1CCCN(C(=O)c2cc(CN(C)CCc3ccccc3)on2)CC1	-15.3%
COCC1CN(C(=O)Nc2cc(Cl)cc(Cl)c2)CCO1 (centres undefined)	-4.44%
COCCN1CC[C@H](O)[C@@H]1Cc1ccccc1	-10%
COCCNC(=O)[C@@H]1C[C@H]2[C@H](CCN2c2cc(OC)ncn2)O1	8.56%
CN(CC1CCCCO1)S(=O)(=O)c1cccc(C(=O)N2CCOCC2)c1 (centres undefined)	-12.4%
CCc1nc(C)sc1CN1C[C@@H](C)[C@@](C)(O)C1	-1.47%
COc1ccc(-n2ccc(C(=O)NCCN3CCCCC3C)n2)cc1 (centres undefined)	-8.43%
COCC(=O)N1CC[C@H]2C[C@H](c3nc(C)no3)O[C@@H]2C1	-76.1%
Cc1nnc2ccc(OCCNS(C)(=O)=O)nn12	-6.02%
COCc1cc(N(C)CCc2c(C)n[nH]c2C)ncn1	0.681%
Cc1noc(C)c1CC(=O)N[C@@H]1CC[C@@H](Oc2ccccc2)[C@@H]1O	2.04%
CCN1CCCC(O)(CN(C)Cc2ccc(C)o2)C1 (centres undefined)	-3.65%
CC(=O)CN1CC2(CCNCC2)COc2ccccc2S1(=O)=O	3.13%
CCn1c(C(=O)N2CCN(CC[S+](C)[O-])CC2)cc2ccccc21 (centres undefined)	-3.49%
c1cnc(-c2cnc(N3CCSCC3)nc2C2CCCO2)cn1 (centres undefined)	4.4%
O=C(Nc1cc(C(F)(F)F)ccc1Cl)c1ccc(N2CCCC2)nn1	-4.43%
OC(COc1ccccc1Br)COC1CCOCC1 (centres undefined)	-8%
O=C(c1cc(C2CC2)[nH]n1)N1CCN(Cc2ccncc2)CC1	-10.9%
Cc1cccc(C(=O)N2C[C@H](NS(C)(=O)=O)[C@@H]3OCCC[C@@H]32)n1	-77.4%

Compound	cytotoxicity at 10 µM
CCc1nnnn1Cc1csc(N(C)C(C)=O)n1	0.63%
CS(=O)(=O)CCC(=O)N1C[C@H]2CC[C@@H](C1)N(Cc1ccccc1)C2=O	-0.0119%
c1coc(CN2CC[C@@H]3O[C@@H](COCc4ccncc4)CC[C@@H]32)c1	-155%
CC(C)NC(=O)C1CN(Cc2ccsc2)Cc2ccnn2C1 (centres undefined)	-5.03%
CN(Cc1cccc(F)c1)C(=O)CN1CCCC(Cn2cncn2)C1 (centres undefined)	4.64%
CCN1CCN(Cc2coc(-c3cccc(F)c3)n2)CC1	-7.75%
COCc1nc(C(=O)N2CCCC(n3ccnc3)C2)cs1 (centres undefined)	-2.12%
Cc1cnn(CC2CCN(CC(O)c3ccc(F)cc3)CC2)c1 (centres undefined)	-0.237%
COc1ccc(NC(=O)c2cnc(C3CCN(C(C)=O)C3)nc2C)cc1 (centres undefined)	-2.6%
Cc1nc(C2CCCN(C(=O)COCCc3ccccc3)C2)no1 (centres undefined)	-11.1%
Cc1cccc(CN2CCC(N(C)Cc3nnc(C4CC4)n3C)C2)c1 (centres undefined)	-6.04%
CC(C)(C)c1cnc(CN2CCCCC2Cn2cccn2)o1 (centres undefined)	-7.85%
COCc1nc(C(=O)N2CCCC2c2cc(C)on2)cs1 (centres undefined)	-5.83%
CC1=N[C@@]2(CC[C@@H]3CN(Cc4ccc(C)cc4)C[C@@H]32)C(=O)N1CC1CC1	1.7%
CN1CCC(N2CCC(C(=O)N(C)C)CC2)CC1	-1.82%
O=C(COCc1ccccc1Cl)Nc1ccnn1CC1CCOC1 (centres undefined)	-1.9%
CCc1nc(CN(C)C2CCN(CCCOc3ccccc3)C2)no1 (centres undefined)	0.141%
CCc1cc(N(C)Cc2ccno2)n2nc(C)c(C)c2n1	1.35%
CCN1CCN(C2CCN(Cc3nc(C4CC4)no3)CC2)C1=O	-2.69%
CC(C)C(=O)Nc1cc(C(=O)NC2CC(C)(C)NC(C)(C)C2)nn1C	-7.04%
COc1ccccc1C(=O)N1CCN(C(=O)Cc2ccccn2)CC1	-7.57%
Cc1ccccc1-c1cncc(C2CCN(C)CC2)n1	-6.13%

Compound	cytotoxicity at 10 µM
CCN(CC)[C@@H]1CN(Cc2nccn2C)[C@@H]2CCCO[C@H]12	4.92%
CCC1=NN2C(=N)C(=Cc3cccn3-c3ccc(Br)cc3)C(=O)N=C2S1	-7.83%
C=C/C=c1\c(=C/C)oc2c(NCc3ccccc3)nc(CC)nc12	10.4%
CC(=O)N1CCCN(C2CCCCc3ccccc32)CC1 (centres undefined)	-48.6%
Cc1ccc(N2CCN(C3CCc4ccccc4C3)CC2)nn1 (centres undefined)	-0.75%
CCO[C@@H]1CO[C@@]2(CCCN(C(=O)c3ccc(OC)c(F)c3)C2)C1	3.02%
CCN1CCN(C(=O)NCc2cccc(-c3cnn(C)c3)c2)CC1	-10%
CC(=O)NCCNCc1cn(CCN2CCSCC2)nc1C	0.95%
CCN(CC)CCNC(=O)CCc1c(C)nn(-c2ccccc2Br)c1C	10.6%
CC(C)c1n[nH]c(C2CN(C(=O)COCC(F)(F)F)CCO2)n1 (centres undefined)	-10.3%
CCc1cnc(CN2CCC(O)(c3cc(OC)cc(OC)c3)CC2)o1	-0.276%
O=C(O)C1c2nc[nH]c2CCN1Cc1ccccc1-c1ccccc1 (centres undefined)	-10.5%
Cc1csc(C2(NC(=O)NCCN3CCOCC3)CCCC2)n1	-3.55%
CN(C)CC(=O)N1C[C@@H]2CC[C@H](Oc3ccccc3)[C@@H]2C1	-26.4%
CCC1CN(Cc2nc(C(C)C)no2)CCC(=O)N1Cc1ccccc1 (centres undefined)	5.08%
O=C(c1ccncn1)N1CCC[C@]2(C[C@H](OCC3CC3)CO2)C1	-81.9%
O=C(c1cccc(S(=O)(=O)NCCc2nccs2)c1)N1CCOCC1	-4.19%
Cc1cc(C)n(CC(C)NC(=O)C2(c3ccccc3F)CC2)n1 (centres undefined)	-0.844%
COc1cc(C2(C(=O)NC3CCN(C4CC4)CC3)CC2)ccc1C	5.16%
CC(=O)N1CCC(c2nc(C)cc(-c3ccccc3C(=O)O)n2)CC1	-28%
CC(C)OCc1ccc(CNc2cncc(-n3cccn3)n2)cc1	43.8%
CN(C)C(=O)CCCS(=O)(=O)Cc1cc(Cl)c2c(c1)OCO2	-4.52%

Compound	cytotoxicity at 10 µM
Cc1cc(CN(C)C(=O)NC2CCCN(c3ncccn3)C2)no1 (centres undefined)	-7.26%
O=C(c1ccc(NC2CC2)nc1)N1CCCC(n2ccnc2)C1 (centres undefined)	-3.81%
C1CN(c2nc(C3CC3)no2)CCN(C2CCOCC2)C1	0.442%
CCS(=O)(=O)N1CCC(c2nnc(C(F)(F)F)o2)CC1	-11%
CNC(=O)N1CCc2cc(C(=O)NCC3CC3)c(NC(C)C)nc2CC1	2.02%
CN(Cc1cnn(C)c1)C(=O)NC1CCS(=O)(=O)C1 (centres undefined)	-14.4%
Cn1c(CN2CCOCC2)cc(=O)c(O)c1CN1CCCCC1	-3.15%
Cc1ncc(C(=O)N2CC(C(=O)N3CCOCC3)C2)c(C)n1	3.54%
COCCNC(=O)Cn1c(-c2ccc(F)cc2)nc(C)c(CCO)c1=O	-15%
CCC1CN(C(=O)c2cc(CN(C)CCc3ccccc3)on2)CCO1 (centres undefined)	-4.12%
Cc1ccc(NC(=O)C2CSCN2C(=O)c2ccncc2)c(C)c1 (centres undefined)	-10.4%
O=C1CN(CCCNS(=O)(=O)c2cccc(C(=O)NC3CC3)c2)CCN1	-3.45%
C[C@]1(O)CN(Cc2ncccc2F)CC[C@@H]1Oc1ccccc1	-21%
Cc1ccoc1C(=O)NCc1ccnc(OCC(F)(F)F)c1	-7.8%
O=C1[C@@H]2CN(C3CCOCC3)C[C@H]2CCN1CC1CC1	4.17%
Cc1nccc(C2CCCCN2Cc2ccc(F)cc2)n1 (centres undefined)	-6.06%
CCn1cnnc1CNC(=O)N1CCN(Cc2ccsc2)CC1	-15.4%
CC(C)N1CC(c2ccnc(Nc3nccs3)n2)C1	1.18%
CC(C)C(=O)NCc1ccccc1NS(=O)(=O)c1ccccc1	9.05%
CC(C)c1noc(CCCC(=O)N2CCN(Cc3ccccn3)CC2)n1	-1.79%
Cc1ccc(Cl)cc1NC(=O)C1CC(=O)N(Cc2ccccn2)C1 (centres undefined)	4.67%
